Source: ChEMBL document CHEMBL4130442, “Design, synthesis and structure-activity relationship studies of a focused library of pyrimidine moiety with anti-proliferative and anti-metastasis activities in triple negative breast cancer” (Eur J Med Chem, 2017)

The molecules below were run on MDA-MB-231 (assay: Antiproliferative activity against human MDA-MB-231 cells incubated for 72 hrs by MTT assay). Settings: MDA-MB-231, 72 h.
Format: functional, cell-based
Outline: (§1)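 MDA-MB-231 cells grown in DMEM with 10% FBS under 5% CO2 were seeded at 5×10^4 cells/ml. After 24 h, a concentration series was added for 24, 48 or 72 h and viability was read by MTT. IC50 is mean ± SD of triplicates.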

SMILES | IC50 [µM]
C#Cc1cccc(Nc2ncnc3cc(OCCOC)c(OCCOC)cc23)c1 [ERLOTINIB] | 30.1

Each molecule was assayed on MDA-MB-231 (assay: Antiproliferative activity against human MDA-MB-231 cells incubated for 24 hrs by MTT assay). Settings: MDA-MB-231, 24 h.
Format: functional, cell-based
Outline: as §1

SMILES | IC50 [µM]
O=C(c1cccc(C(F)(F)F)c1)N1CCN(c2nccc(Oc3cc(Cl)cc(Cl)c3)n2)CC1 | 17.9
O=C(c1cccc(Cl)c1)N1CCN(c2nccc(Oc3cc(Cl)cc(Cl)c3)n2)CC1 | 37.8
O=C(c1ccc2c(c1)OCO2)N1CCN(c2nccc(Oc3cc(Cl)cc(Cl)c3)n2)CC1 | > 50
COc1ccc(NC(=O)N2CCN(c3nccc(Oc4cc(Cl)cc(Cl)c4)n3)CC2)cc1 | 16.4
Cc1cccc(C(=O)N2CCN(c3nccc(Oc4cc(Cl)cc(Cl)c4)n3)CC2)c1 | > 50
Cc1cnc(C(=O)N2CCN(c3nccc(Oc4cc(Cl)cc(Cl)c4)n3)CC2)cn1 | 34.8
COc1cccc(Nc2cc(N3CCN(C(=O)c4ccc(Cl)cc4Cl)CC3)ncn2)c1 | 7.23
N#Cc1ccc(S(=O)(=O)N2CCN(c3nccc(Oc4cc(Cl)cc(Cl)c4)n3)CC2)cc1 | 24.8
C#Cc1cccc(Nc2ncnc3cc(OCCOC)c(OCCOC)cc23)c1 [ERLOTINIB] | 55.5
O=C(Nc1ccccc1Cl)N1CCN(c2nccc(Oc3cc(Cl)cc(Cl)c3)n2)CC1 | 11
O=C(Nc1ccc(C(F)(F)F)cc1)N1CCN(c2nccc(Oc3cc(Cl)cc(Cl)c3)n2)CC1 | 1.54
O=S(=O)(c1cccnc1)N1CCN(c2nccc(Oc3cc(Cl)cc(Cl)c3)n2)CC1 | 24.8
CC(=O)Nc1ccc(C(=O)N2CCN(c3nccc(Oc4cc(Cl)cc(Cl)c4)n3)CC2)cc1 | > 50
CC(C)(C)c1ccc(S(=O)(=O)N2CCN(c3nccc(Oc4cc(Cl)cc(Cl)c4)n3)CC2)cc1 | > 50
O=C(Nc1ccccc1Cl)N1CCN(c2nccc(NCc3ccccc3)n2)CC1 | 1.59
O=C([C@H]1Cc2ccccc2N1)N1CCN(c2nccc(Oc3cc(Cl)cc(Cl)c3)n2)CC1 | > 50
O=C(Nc1cccc(Cl)c1)N1CCN(c2nccc(Oc3cc(Cl)cc(Cl)c3)n2)CC1 | 7.9
O=C(c1ccc(C(F)(F)F)cc1)N1CCN(c2nccc(Oc3cc(Cl)cc(Cl)c3)n2)CC1 | 12.5
O=C(c1ccc(Cl)cc1Cl)N1CCN(c2nccc(NCc3ccccc3)n2)CC1 | 9.79
O=C(CN1CCOCC1)N1CCN(c2nccc(Oc3cc(Cl)cc(Cl)c3)n2)CC1 | 37.6
COc1ccccc1S(=O)(=O)N1CCN(c2nccc(Oc3cc(Cl)cc(Cl)c3)n2)CC1 | 16.8

SMILES | IC50 [µM]
O=C(Nc1ccc(C(F)(F)F)cc1)N1CCN(c2nccc(NCc3ccccc3)n2)CC1 | 2.45
O=S(=O)(c1ccc(F)cc1)N1CCN(c2nccc(Oc3cc(Cl)cc(Cl)c3)n2)CC1 | > 50
O=S(=O)(c1ccccc1)N1CCN(c2nccc(Oc3cc(Cl)cc(Cl)c3)n2)CC1 | > 50
O=C(c1cccc(O)c1)N1CCN(c2nccc(Oc3cc(Cl)cc(Cl)c3)n2)CC1 | 18.4
CN1CCN(CC(=O)N2CCN(c3nccc(Oc4cc(Cl)cc(Cl)c4)n3)CC2)CC1 | 24.7
O=C(c1ccc(Cl)cc1Cl)N1CCN(c2nccc(Oc3cc(Cl)cc(Cl)c3)n2)CC1 | 11.8
O=C(c1ccc[nH]1)N1CCN(c2nccc(Oc3cc(Cl)cc(Cl)c3)n2)CC1 | 35.2
COc1cccc(Nc2ccnc(N3CCN(C(=O)c4ccc(Cl)cc4Cl)CC3)n2)c1 | 11.3
O=C1CC[C@@H](C(=O)N2CCN(c3nccc(Oc4cc(Cl)cc(Cl)c4)n3)CC2)N1 | > 50
O=C(c1cc(Cl)ccn1)N1CCN(c2nccc(Oc3cc(Cl)cc(Cl)c3)n2)CC1 | 16.7
CC(C)(C(=O)N1CCN(c2nccc(Oc3cc(Cl)cc(Cl)c3)n2)CC1)c1cc(C(F)(F)F)cc(C(F)(F)F)c1 | > 50
COc1cccc(Nc2ccnc(N3CCN(C(=O)Nc4ccccc4Cl)CC3)n2)c1 | 5.26
COc1cccc(Nc2ccnc(N3CCN(C(=O)Nc4ccc(C(F)(F)F)cc4)CC3)n2)c1 | 1.24
Cc1ccc(NC(=O)N2CCN(c3nccc(Oc4cc(Cl)cc(Cl)c4)n3)CC2)cc1 | 11.6
O=C(Nc1ccc2ccccc2c1)N1CCN(c2nccc(Oc3cc(Cl)cc(Cl)c3)n2)CC1 | 46.8
O=C(Nc1cc(C(F)(F)F)cc(C(F)(F)F)c1)N1CCN(c2nccc(Oc3cc(Cl)cc(Cl)c3)n2)CC1 | 6.74
COc1ccc(S(=O)(=O)N2CCN(c3nccc(Oc4cc(Cl)cc(Cl)c4)n3)CC2)cc1 | 46.8
O=C(c1ccc2ncccc2c1)N1CCN(c2nccc(Oc3cc(Cl)cc(Cl)c3)n2)CC1 | > 50
O=C(c1ccccc1F)N1CCN(c2nccc(Oc3cc(Cl)cc(Cl)c3)n2)CC1 | > 50
COc1cccc(Nc2cc(N3CCN(C(=O)Nc4ccccc4Cl)CC3)ncn2)c1 | 2.8

Each molecule was assayed on MDA-MB-231 (assay: Antiproliferative activity against human MDA-MB-231 cells incubated for 48 hrs by MTT assay). Settings: MDA-MB-231, 48 h.
Format: functional, cell-based
Outline: as §1

SMILES | IC50 [µM]
C#Cc1cccc(Nc2ncnc3cc(OCCOC)c(OCCOC)cc23)c1 [ERLOTINIB] | 33.5
